Active and inactive are the calls of the source.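 Rule for the calls, unless noted: active = inhibition at or above 50% at 10 µM; inactive = inhibition below 50%.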
Columns and labels:
[1] = inhibitors of TNFa-induced NFkB p65 translocation, primary screen, imaging, HUVEC, MLSMR starter and 10KST1 sets (AID 438;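 active = inhibition above 20% together with a positive visual image hit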;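 note: compound added about 3h40 before a 20 min TNFalpha stimulation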;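 for inhibition: signal is the nuclear over cytoplasmic p65 intensity ratio per well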); details: HUVEC TNFa-induced p65 nuclear translocation; cell count: measured here: nuclei count (cytotoxicity indicator), at 2.08 µM; inhibition: at 2 µM, stronger effect = higher value, 0% TNFa-plus-vehicle, 100% no-TNFa wells
[2] = inhibitors of mutant huntingtin aggregation, primary screen, imaging, exon1htt(103Q)mCFP cells, high-content imaging (AID 483;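 active = visual image review flags a hit and inhibition of aggregation exceeds 20%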;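 note: compound exposure lasted 3 days before fixation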;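 for nuclei count: percent of the per-plate median nuclei count of sample wells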); details: exon1htt(103Q)mCFP cell line, aggregate imaging, at 2 µM; inhibition of aggregation: stronger effect = higher value; nuclei count: measured here: cell count, toxicity
[3] = inhibitors of E-selectin induction by TNFa, primary screen, imaging, HUVEC, immunofluorescence, MLSMR starter and 10KST1 sets (AID 487;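 active = visually confirmed hit in the image check and inhibition above 20%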;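 for inhibition: signal is fraction of cell area covered by stained E-selectin grains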;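 for nuclei count: 100% = median nuclei count of all wells on the same plate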); details: HUVEC TNFalpha-induced E-selectin immunofluorescence imaging, at 2 µM; inhibition: stronger effect = higher value; nuclei count: measured here: cell number, toxicity
[4] = target: Voltage-gated potassium channel subunit beta-2 (Rattus norvegicus) (UniProt P62483); test: KvBeta enzyme negative modulators, primary screen, biochemical, NADPH fluorescence (AID 622;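 active = fluorescence slope higher than the sample average by over 3 SD, cut at about -0.22 in these data, passing the limit was not always enough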;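 note: slope of raw intensity against log time taken from 70 to 1610 s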); details: recombinant KvBeta, 4-cyanobenzaldehyde reduction, at 10 µM, stronger effect = higher value
[5] = target: Voltage-gated potassium channel subunit beta-2 (Rattus norvegicus) (UniProt P62483); test: KvBeta positive modulators, primary screen, biochemical, NADPH fluorescence (AID 623;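 active = NADPH fluorescence slope more negative than the mean of all samples by about 3 SD, 99.7% confidence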;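 note: fluorescence intensity change per second fitted from 20 to 320 s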); details: Recombinant KvBeta, NADPH fluorescence decrease slope, 10 min; at 10 µM; stronger effect = lower value
[6] = target: Alpha-2C adrenergic receptor (Homo sapiens) (UniProt P18825); test: modulators of alpha2C/GIRK thallium flux, primary screen, cell-based, HEK293 alpha2C/GIRK1/2 (AID 624;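 active = fluorescence slope after compound addition differing from the mean of all screened samples at 99.7% confidence, in either direction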;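 note: slope of fluorescence ratio to pre-addition baseline per second over 15 to 24 s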); details: thallium flux BTC fluorescence, at 10 µM, actives lie on both sides
[7] = inhibitors of larval lipid processing in zebrafish, primary screen, whole organism, PED6 fluorescence, gall bladder and intestine (AID 686;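 active = a full or partial loss of lipid-probe fluorescence in the fish gall bladder, intestine or both, judged by eye; inactive = no fluorescence loss, or compound toxic to the fish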;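 note: larvae 5 to 7 days old with five fish per well; signal comes from phospholipase A2 cleavage of quenched PED6 carried via bile; overnight exposure to compound and PED6 before scoring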); details: Zebrafish larvae PED6 lipid processing, fluorescence scoring; screened at 20 µM (by protocol)
Outline: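 System: live zebrafish larvae aged 5-7 days, whole organism; measure: graded gall bladder and intestinal fluorescence inhibition per well; incubation: overnight exposure; reagent: ingested quenched lipid PED6 at 100 nM; signal: By-eye fluorescence microscopy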

[8] = inhibitors of Sendai virus-induced IRF3 signaling, primary screen, TLR/RLR signaling modifier project, cell-based, Sendai virus stimulus, luciferase, 10K MLSCN set (AID 602276); details: HEK293 RL24 IRF3 luciferase reporter, at 10 µM, stronger effect = higher value;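 note: firefly luciferase from ISG56 promoter only with Renilla not read in this screen; 0% = Sendai virus plus DMSO and 100% = medium plus DMSO without virus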
[9] = inhibitors of poly I:C-induced TLR3 signaling, primary screen, cell-based, poly I:C stimulus, luciferase, 10K MLSCN set (AID 602277;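 active = inhibition of the reporter signal at or above 50%; inactive = inhibition below 50%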); details: HEK293-TLR3 RL24 IRF3 luciferase reporter, at 10 µM, stronger effect = higher value

Sequence of Alpha-2C adrenergic receptor (Homo sapiens) (P18825 whole entry, looked up): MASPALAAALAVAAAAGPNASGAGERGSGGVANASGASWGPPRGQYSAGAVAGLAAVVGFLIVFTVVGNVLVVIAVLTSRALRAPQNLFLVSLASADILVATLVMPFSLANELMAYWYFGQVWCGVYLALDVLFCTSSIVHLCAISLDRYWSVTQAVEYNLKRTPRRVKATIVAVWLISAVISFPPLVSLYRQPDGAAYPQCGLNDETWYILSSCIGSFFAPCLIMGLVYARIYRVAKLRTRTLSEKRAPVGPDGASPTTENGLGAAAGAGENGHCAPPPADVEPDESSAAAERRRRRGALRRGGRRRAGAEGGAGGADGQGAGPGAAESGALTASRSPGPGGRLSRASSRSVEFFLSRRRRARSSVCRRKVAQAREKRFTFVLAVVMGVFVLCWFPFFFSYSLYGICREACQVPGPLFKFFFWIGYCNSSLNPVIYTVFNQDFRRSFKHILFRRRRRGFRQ
Sequence of Voltage-gated potassium channel subunit beta-2 (Rattus norvegicus) (P62483 whole entry, looked up): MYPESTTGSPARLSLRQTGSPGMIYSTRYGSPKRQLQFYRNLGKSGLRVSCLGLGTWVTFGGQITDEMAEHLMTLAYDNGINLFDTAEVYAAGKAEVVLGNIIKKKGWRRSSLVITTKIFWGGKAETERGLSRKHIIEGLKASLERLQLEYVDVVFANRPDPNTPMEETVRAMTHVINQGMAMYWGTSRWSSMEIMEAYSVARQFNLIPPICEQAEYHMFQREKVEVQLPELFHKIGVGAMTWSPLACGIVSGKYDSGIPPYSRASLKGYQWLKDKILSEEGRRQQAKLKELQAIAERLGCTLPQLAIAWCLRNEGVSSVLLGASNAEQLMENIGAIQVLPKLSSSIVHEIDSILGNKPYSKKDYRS

SMILES | cell count [1] | inhibition [1] | inhibition of aggregation [2] | nuclei count [2] [%] | inhibition [3] | nuclei count [3] [%] | fluorescence slope [4] | NADPH fluorescence slope [5] | slope [6] | outcome [7] | inhibition [8] | inhibition [9]
CCn1c(=N)n(CC(=O)c2ccco2)c2ccccc21 | 407 | -11.8% (inactive) | 22.6% (inactive) | 68 | 52.9% (active) | 83.4 | -0.391 (inactive) | -5.5e-05 (inactive) | 0.00452 (inactive) | inactive | 4.56% (inactive) | 2.85% (inactive)
Cc1nnc(SCCCn2c(N3CCCCC3)nc3c2c(=O)[nH]c(=O)n3C)s1 | 382 | -2.4% (inactive) | -17.5% (inactive) | 109 | -64.9% (inactive) | 93.7 | -0.458 (inactive) | -1.1e-05 (inactive) | 0.00412 (inactive) | inactive | 8.32% (inactive) | 17.6% (inactive)
CC1CC(C)CN(c2nc3c(c(=O)[nH]c(=O)n3C)n2CCCSc2nc3ccccc3s2)C1 (configuration not stated) | 383 | -4.3% (inactive) | 33.6% (inactive) | 97.2 | -83.6% (inactive) | 107 | -0.445 (inactive) | -5e-05 (inactive) | 0.00577 (inactive) | inactive | 10.4% (inactive) | 11.5% (inactive)
CCCNC(=O)c1cc(S(=O)(=O)N2CCc3ccccc32)ccc1F | 503 | -17.2% (inactive) | 14.3% (inactive) | 74.6 | -32.7% (inactive) | 104 | -0.412 (inactive) | -7.4e-05 (inactive) | 0.00573 (inactive) | inactive | 8.07% (inactive) | 0.176% (inactive)
O=C(OC1CCc2ccccc2C1=O)c1ccccc1O (configuration not stated) | 304 | 3.8% (inactive) | -0.1% (inactive) | 100 | -86.8% (inactive) | 106 | -0.386 (inactive) | -5.3e-05 (inactive) | 0.00569 (inactive) | inactive | -5.07% (inactive) | -40.5% (inactive)
Nc1ccc(S(=O)(=O)c2cccc(N)c2)cc1 | 655 | -8.6% (inactive) | -8.8% (inactive) | 81.5 | -2.1% (inactive) | 108 | -0.435 (inactive) | -1.3e-05 (inactive) | 0.00439 (inactive) | inactive | 15.4% (inactive) | 15.8% (inactive)
CCN1C(=O)/C(=C/N(C)c2ccccc2)OC1=S | 592 | -12.2% (inactive) | 12.1% (inactive) | 84.4 | 34.8% (inactive) | 93.7 | -0.469 (inactive) | -5.3e-05 (inactive) | 0.00485 (inactive) | inactive | -11.5% (inactive) | -64.8% (inactive)
COC(=O)Nc1ccc(S(=O)(=O)N2CCCCCC2)cc1 | 336 | -2.5% (inactive) | 1.8% (inactive) | 100 | -61.6% (inactive) | 127 | -0.354 (inactive) | 1.2e-05 (inactive) | 0.0065 (inactive) | inactive | 17.1% (inactive) | 19.7% (inactive)
COC(=O)c1ccc2c(=O)n(NC(C)=O)c(=S)[nH]c2c1 | 627 | 8.7% (inactive) | -5% (inactive) | 108 | -73.1% (inactive) | 114 | -0.367 (inactive) | -6.6e-05 (inactive) | 0.00487 (inactive) | inactive | 2.98% (inactive) | -0.555% (inactive)
c1cncc(C2Nc3ccccc3-c3nc4ccccc4n32)c1 (configuration not stated) | 428 | 21.8% (active) | 2.7% (inactive) | 93.3 | -151% (inactive) | 116 | -0.37 (inactive) | -5.6e-05 (inactive) | 0.00507 (inactive) | inactive | -7% (inactive) | -38.6% (inactive)
COc1ccccc1N1CCN(c2cc(N3CCCC3)nc(C)n2)CC1 | 310 | 7.3% (inactive) | 0% (inactive) | 102 | -60.1% (inactive) | 136 | -0.471 (inactive) | -7.2e-05 (inactive) | 0.0045 (inactive) | inactive | 3.33% (inactive) | 1.07% (inactive)
